KCNQ1 act = potentiates or activates the human KCNQ1 potassium channel. actives 0.35% (n = 310,000). CHO-K1 KCNQ1, thallium flux FluxOR fluorescence; active compounds read high. B-score at 10 µM;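 active means fluorescence ratio B-score, a plate-corrected score, at least three library SD, with initial intensity B-score within 5 SD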
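System: CHO-K1 cells stably expressing KCNQ1 / Medium: assay buffer for compound exposure, DMSO matched across wells / Reagent: thallium- and potassium-containing depolarizing buffer / Compound: one concentration, matched DMSO / Incubation: 20 min compound pretreatment at room temperature / Measured by: kinetic FluxOR fluorescence, 10 s baseline plus 110 s post-stimulus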
KCNK9 inh = inhibitors of human KCNK9 two-pore domain potassium channel | Q9NPC2 | HEK293 KCNK9, FluxOR thallium flux fluorescence; active compounds read low | B-score at 10 µM | actives 1.2% (n = 310,000);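 active means ratio B-score over 3 SD below the library mean, with starting fluorescence within 5 SD of its mean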;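 further: negative B-score means less thallium flux so channel inhibition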
KCNK3 block = human KCNK3 channel inhibition, primary screen. O14649. CHO-KCNK3 thallium flux, FluxOR fluorescence; active compounds read low. B-score at 10 µM. actives 0.84% (n = 340,000);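 active means B-score under library mean minus 4 SD, starting fluorescence ratio at most library mean plus 5 SD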;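 further: more negative B-score means stronger inhibition of thallium flux through KCNK3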
KCNQ1 inh = blocks the human KCNQ1 potassium channel; P51787; CHO-K1 KCNQ1, FluxOR thallium flux fluorescence; active compounds read high; B-score at 10 µM; actives 1.3% (n = 310,000); AID 2642;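 active means compounds whose thallium flux B-score, printed positive for inhibition, exceeds three library SD while starting fluorescence stays within three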;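 further: channel opened by potassium depolarization with thallium stimulus after 20 min compound exposure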
hERG protect = hERG (human) protection from proarrhythmic block. CHO-hERG, FluxOR thallium flux, dofetilide IC70 present. activation (rescue from dofetilide block), less the hit threshold, % at 10 µM. actives 0.51% (n = 310,000);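 active means activation above the mean of controls blocked by dofetilide plus 5 SD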;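 further: thallium influx through hERG after potassium depolarization seen as dye fluorescence rise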
KCNQ1 block val = reconfirmed blocker of the human KCNQ1 potassium channel; shares compounds with KCNQ1 inh; inhibition, % at 10 µM; actives 93% (n = 1,600); KCNQ1 cell line, FluxOR thallium flux fluorescence; AID 588353;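 active means primary screen active, with duplicate mean exceeding buffer control mean plus 3 SD of buffer wells, cut at about 28% in these data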;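 further: 0% = buffer control ratio and 100% = XE991 inhibitor control ratio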
CHO Tl flux = KCNQ1 inhibitor counter-screen hit in parental CHO cells | actives 21% (n = 1,600) | shares compounds with KCNQ1 inh | AID 588366 | parental CHO-K1, FluxOR thallium flux fluorescence ratio; active compounds read low; zero means no signal rise above baseline | fluorescence ratio (Tl flux) at 10 µM;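 active means mean of duplicate thallium-flux fluorescence ratios in parental host cells more than 5 SD below the buffer control mean, cut at about 0.38 in these data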;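 further: ratio is peak minus minimum fluorescence divided by baseline fluorescence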
KCNQ1 APC inh = confirmation of human KCNQ1 potassium channel inhibitors by electrophysiology; calls only at 10 µM; KCNQ1-CHO cells, automated patch clamp current; AID 624120; actives 20% (n = 490); shares compounds with KCNQ1 inh;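 active means KCNQ1 current drop exceeding 3 SD of negative control wells, seen in both duplicate runs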;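 further: steady state current during a 2 s step from -80 to +40 mV; negative values mean current inhibition and positive values mean potentiation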
KCNQ2 inh = rat KCNQ2 inhibition in KCNQ1 inhibitor specificity screen; AID 651746; shares compounds with KCNQ1 inh; inhibition, % at 10 µM; actives 71% (n = 1,600); KCNQ2 cells, FluxOR thallium flux fluorescence;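 active means mean percent inhibition of the KCNQ2 thallium signal more than 5 SD above the buffer-only control wells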;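 further: KCNQ2 expressed in CHO cells; 0% = buffer control wells and 100% = XE-991 inhibitor control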
KCNQ1 KCNE1 spec = human KCNQ1/KCNE1 inhibition in KCNQ1 specificity screen; shares compounds with KCNQ1 inh; KCNQ1/KCNE1 cells, FluxOR thallium flux fluorescence; inhibition, % at 10 µM; actives 77% (n = 1,600);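 active means mean percent inhibition of duplicate wells above the buffer-only control mean plus 3 SD of those controls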;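 further: 0% = buffer only wells and 100% = XE-991 inhibitor control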
KCNK9 block conf = human KCNK9 inhibitor confirmation; HEK293 KCNK9 cells, FluxOR thallium flux fluorescence; actives 43% (n = 4,900); inhibition, % at 10 µM; AID 492992; shares compounds with KCNK9 inh;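 active means thallium signal inhibited by more than 5 SD of the compound-free buffer control wells, on both duplicate plates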;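 further: 0% = assay buffer control wells without compound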
Kir21 sel = tests whether KCNK9 modulators also affect mouse Kir2.1; shares compounds with KCNK9 inh; Kir2.1 cells, FluxOR thallium flux fluorescence; inhibition, % at 10 µM; actives 4% (n = 4,900); AID 492993;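 active means thallium signal drop more than 5 SD beyond the mean of the no-compound control wells, seen in both duplicate plates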;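 further: signal is fluorescence rise after thallium addition divided by baseline fluorescence; plate controls were assay buffer only for no effect and full block by chlorpromazine control for full effect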
Target sequence (P35561 whole entry, looked up): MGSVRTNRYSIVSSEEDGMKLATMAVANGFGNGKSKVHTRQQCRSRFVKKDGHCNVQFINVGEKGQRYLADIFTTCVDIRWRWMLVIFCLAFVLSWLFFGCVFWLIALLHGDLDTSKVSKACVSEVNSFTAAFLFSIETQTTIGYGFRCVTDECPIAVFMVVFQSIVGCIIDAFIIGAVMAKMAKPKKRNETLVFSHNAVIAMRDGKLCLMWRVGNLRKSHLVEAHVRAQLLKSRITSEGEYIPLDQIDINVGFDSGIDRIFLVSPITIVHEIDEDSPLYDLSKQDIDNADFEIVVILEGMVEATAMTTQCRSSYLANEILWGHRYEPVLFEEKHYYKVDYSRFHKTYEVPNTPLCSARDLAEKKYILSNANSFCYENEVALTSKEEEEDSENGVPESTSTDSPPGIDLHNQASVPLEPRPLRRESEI
HEK293 Tl ctr = non-induced cell nonspecific activity of KCNK9 modulators | non-induced KCNK9-HEK293, FluxOR thallium flux | shares compounds with KCNK9 inh | actives 40% (n = 4,900) | inhibition, % at 10 µM;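 active means thallium signal drop beyond 5 SD of the untreated control mean, on both duplicate plates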;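 further: plate controls were buffer only IC0 wells for no effect and SID17386958 at its maximal inhibitory level for full effect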
* = called active by the depositor; i = inactive; x = no result given; + = active, no number. A selection: hits, their analogues and other compounds. The true share with any hit is near 3.1%.

SMILES	KCNQ1 act	KCNK9 inh	KCNK3 block	KCNQ1 inh	hERG protect	KCNQ1 block val	CHO Tl flux	KCNQ2 inh	KCNQ1 KCNE1 spec	KCNK9 block conf	Kir21 sel	HEK293 Tl ctr	others
COc1ccccc1-n1c(-c2ccccc2)c[nH]c1=S	i	i	i	i	-12	x	x	x	x	x	x	x
CCOC(=O)c1c(-c2ccccc2)csc1NC(=S)N(CC)CC	i	-8.2*	i	7*	-11	126*	0.49	106%*	145%*	46%*	i	28%*	KCNQ1 APC inh=i
Cc1nc(NS(=O)(=O)c2ccc(Cl)s2)c2c3c(sc2n1)CCCC3	i	i	i	7*	-18	79*	0.47	i	66%*	i	i	i
CCOc1ccccc1C(=O)OCC(=O)Nc1cc(Cl)ccc1Oc1ccccc1	i	-8.1*	i	8*	-9	87*	0.41	76%*	106%*	32%*	i	40%*
COc1ccc(/C=N/n2c(N)nc(-c3ccccc3)c2-c2ccccc2)cc1	i	i	i	i	-40	x	x	x	x	i	i	i
COC(=O)c1ccc(N=CC2=C(O)CC(c3ccccc3)CC2=O)cc1 (stereo not given)	i	i	i	i	-8	x	x	x	x	x	x	x
COc1ccc(-c2[nH]c(-c3cc(OC)c4c(c3)OCO4)nc2-c2ccccc2)cc1	i	-9*	i	9*	-28	152*	0.34*	131%*	186%*	38%*	i	32%*
Cc1ccc(-c2ccc(SCC(=O)c3ccccc3)nn2)cc1	i	i	i	i	-7	x	x	x	x	x	x	x
Cc1ccc(N=Nc2c(O)ccc3n[nH]nc23)cc1	i	i	i	i	-9	x	x	x	x	i	i	i
CCn1cnc2c1c(=O)n(Cc1nnc3n1-c1ccccc1SC3)c(=O)n2Cc1ccccc1	i	i	i	i	-5	x	x	x	x	i	i	i
COc1cccc(C(=O)OCCN2CCCCC2)c1	i	i	i	i	-8	x	x	x	x	i	i	i
CCOc1ccccc1NC(=O)C(NCC1CCCCC1)c1ccccc1 (stereo not given)	i	-8.9*	i	10*	-29	131*	0.38	125%*	156%*	46%*	i	40%*	KCNQ1 APC inh=i
Cc1ccc(C(=O)OCc2ccc3c(c2)OCO3)cc1S(=O)(=O)N1CCCCC1	i	-13*	i	7*	-8	74*	0.41	85%*	78%*	41%*	i	36%*
COc1ccc(/C=N/N=C2\SC(CC(=O)O)C(=O)N2c2ccccc2)c(OC)c1 (stereo not given)	i	i	i	i	-4	x	x	x	x	x	x	x
CCOc1cc(CNc2ccc3c(c2)OCCO3)cc(Br)c1OCC	i	i	i	i	-7	x	x	x	x	i	i	i
Cc1cccc(N2CCN(C(=O)COc3ccc4c(c3)CCC4)CC2)c1C	i	i	i	6*	-10	102*	0.46	100%*	109%*	i	i	i	KCNQ1 APC inh=i
COC(=O)C(Cc1c[nH]c2ccccc12)NC(=O)C(=O)c1c[nH]c2ccccc12 (stereo not given)	i	-12*	i	7*	-18	68*	0.48	84%*	108%*	i	i	i
CSc1ccc(C(=O)C2CCCN(Cc3cccc4nccnc34)C2)cc1 (stereo not given)	i	i	i	i	-18	x	x	x	x	i	i	i
CCOc1cccc(CN2CCN(c3cccc(C(F)(F)F)c3)CC2)c1O	i	i	i	i	-18	x	x	x	x	i	i	i
Cc1cccc(Oc2nc(CN3CCOCC3)nc3sc4c(c23)CCCC4)c1	i	i	i	i	-16	x	x	x	x	i	i	i
CS(=O)(=O)N(CC(=O)O)c1ccc(C23CC4CC(CC(C4)C2)C3)cc1	i	i	i	i	-7	x	x	x	x	x	x	x
COc1ccc(-c2cc3nc(-c4ccccc4)cc(N4CCCC(O)C4)n3n2)cc1 (stereo not given)	i	i	i	9*	-22	104*	0.44	112%*	184%*	i	i	i	KCNQ1 APC inh=i
Cc1ccc(N2CCN(C(=O)c3cc(COc4c(C)cccc4C)on3)CC2)c(C)c1	i	i	i	7*	-20	86*	0.39	113%*	108%*	i	i	i
CCc1c(C#N)c(SCCC(=O)Nc2ccc(C)cc2)nc2c1C(=O)CC(C)(C)C2	i	i	i	7*	-12	93*	0.52	83%*	56%*	i	i	i	KCNQ1 APC inh=i
O=C(CSc1nc(-c2ccc(Cl)cc2)[nH]c(=O)n1)Nc1cccc(Cl)c1	i	i	i	7*	-7	116*	0.48	i	i	i	i	i	KCNQ1 APC inh=i
Cc1cccc(N(CC(O)CN2CCCC2)S(=O)(=O)c2ccccc2)c1 (stereo not given)	i	i	i	i	2	x	x	x	x	x	x	x
CCN(CC)S(=O)(=O)c1cccc(NC(=O)Nc2cccc(C(F)(F)F)c2)c1	i	i	i	11*	-21	158*	0.3*	121%*	127%*	i	i	i
COc1cc(CNCCO)cc(Br)c1OCc1ccccc1Cl	i	i	i	i	-17	x	x	x	x	x	x	x
O=C(NCc1ccccc1)c1cccc(COc2ccc3c(c2)CCC3)c1	i	i	i	7*	-8	98*	0.39	112%*	139%*	i	i	i	KCNQ1 APC inh=+
